Reference: ChEMBL document CHEMBL3994637, “Broad spectrum anti-infective properties of benzisothiazolones and the parallels in their anti-bacterial and anti-fungal effects” (Bioorg Med Chem Lett, 2017)
Converted amounts (≈) assume the structure as drawn.

Tests used:
Assay type in all cases: functional
Staphylococcus aureus [1] = test: Antibacterial activity against Staphylococcus aureus ATCC 25923 by broth microdilution method
Plasmodium falciparum = test: Antimalarial activity against chloroquine-sensitive Plasmodium falciparum 3D7 after 72 hrs by SYBR Green-1 staining based fluorescence assay; conditions: 3D7, 72 h
Klebsiella pneumoniae = test: Antibacterial activity against Klebsiella pneumoniae ATCC 27736 by broth microdilution method
How it was run: (§1)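 Bacteria were tested by the NCCLS method in Mueller Hinton broth, with gentamicin and norfloxacin as reference drugs.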

Staphylococcus aureus [2] = test: Antibacterial activity against methicillin-resistant Staphylococcus aureus ATCC 700699 by broth microdilution method; conditions: Mu50
[3] = system: Trichophyton mentagrophytes; test: Anti-fungal activity against Trichophyton mentagrophytes after 48 hrs by broth microdilution method
Escherichia coli = test: Antibacterial activity against Escherichia coli ATCC 9637 by broth microdilution method; conditions: W; how it was run: as §1
Pseudomonas aeruginosa = test: Antibacterial activity against Pseudomonas aeruginosa ATCC BAA-427 by broth microdilution method; how it was run: as §1
Cryptococcus neoformans = test: Anti-fungal activity against Cryptococcus neoformans after 48 hrs by broth microdilution method
Candida parapsilosis = test: Anti-fungal activity against Candida parapsilosis ATCC 22019 after 48 hrs by broth microdilution method; conditions: Lodderomyces parapsilosis, ATCC 22019, 48 h
Aspergillus fumigatus = test: Anti-fungal activity against Aspergillus fumigatus after 48 hrs by broth microdilution method
Sporothrix schenckii = test: Anti-fungal activity against Sporothrix schenckii after 48 hrs by broth microdilution method
Candida albicans = test: Anti-fungal activity against Candida albicans after 48 hrs by broth microdilution method
Staphylococcus aureus [4] = test: Antibacterial activity against Staphylococcus aureus ATCC 29213 by broth microdilution method

## CC[C@H](C)[C@@H](C(=O)OC)n1sc2ccccc2c1=O
Staphylococcus aureus [1]
  IC50: 2 µg/mL (≈ 7.16 µM)
  MIC: 4.2 µg/mL (≈ 15 µM)
Plasmodium falciparum
  IC50: > 2000 nM
Klebsiella pneumoniae
  IC50: > 50 µg/mL
  MIC: > 50 µg/mL
Staphylococcus aureus [2]
  IC50: 0.43 µg/mL (≈ 1.54 µM)
  MIC: 0.89 µg/mL (≈ 3.19 µM)
[3]
  IC50: > 50 µg/mL
  MIC: > 50 µg/mL
Escherichia coli
  IC50: > 50 µg/mL
  MIC: > 50 µg/mL
Pseudomonas aeruginosa
  IC50: > 50 µg/mL
  MIC: > 50 µg/mL
Cryptococcus neoformans
  IC50: 7.3 µg/mL (≈ 26.1 µM)
  MIC: 8.3 µg/mL (≈ 29.7 µM)
Candida parapsilosis
  IC50: 3.1 µg/mL (≈ 11.1 µM)
  MIC: 4.5 µg/mL (≈ 16.1 µM)
Aspergillus fumigatus
  MIC: 12.5 µg/mL (≈ 44.7 µM)
Sporothrix schenckii
  IC50: 4.7 µg/mL (≈ 16.8 µM)
  MIC: 18.2 µg/mL (≈ 65.1 µM)
Candida albicans
  IC50: 1.6 µg/mL (≈ 5.73 µM)
  MIC: 2.5 µg/mL (≈ 8.95 µM)
Staphylococcus aureus [4]
  IC50: 2.1 µg/mL (≈ 7.52 µM)
  MIC: 4.3 µg/mL (≈ 15.4 µM)

## C[C@@H]1[C@H](O)[C@@H](C)/C=C/C=C/C=C/C=C/C=C/C=C/C=C/[C@H](O[C@@H]2O[C@H](C)[C@@H](O)[C@H](N)[C@@H]2O)C[C@@H]2O[C@](O)(C[C@@H](O)C[C@@H](O)[C@H](O)CC[C@@H](O)C[C@@H](O)CC(=O)O[C@H]1C)C[C@H](O)[C@H]2C(=O)O [AMPHOTERICIN B]
[3]
  MIC: 0.25 µg/mL (≈ 0.271 µM)
Cryptococcus neoformans
  MIC: 0.125 µg/mL (≈ 0.135 µM)
Candida parapsilosis
  MIC: 0.016 µg/mL (≈ 0.0173 µM)
Aspergillus fumigatus
  MIC: 0.5 µg/mL (≈ 0.541 µM)
Sporothrix schenckii
  MIC: 0.25 µg/mL (≈ 0.271 µM)
Candida albicans
  MIC: 0.016 µg/mL (≈ 0.0173 µM)

## COC(=O)[C@H](C)n1sc2ccccc2c1=O
Staphylococcus aureus [1]
  IC50: 2 µg/mL (≈ 8.43 µM)
  MIC: 3 µg/mL (≈ 12.6 µM)
Plasmodium falciparum
  IC50: > 2000 nM
Klebsiella pneumoniae
  IC50: > 50 µg/mL
  MIC: > 50 µg/mL
Staphylococcus aureus [2]
  IC50: 0.84 µg/mL (≈ 3.54 µM)
  MIC: 0.87 µg/mL (≈ 3.67 µM)
[3]
  IC50: 11.4 µg/mL (≈ 48 µM)
  MIC: 12 µg/mL (≈ 50.6 µM)
Escherichia coli
  IC50: > 50 µg/mL
  MIC: > 50 µg/mL
Pseudomonas aeruginosa
  IC50: > 50 µg/mL
  MIC: > 50 µg/mL
Cryptococcus neoformans
  IC50: 1.4 µg/mL (≈ 5.9 µM)
  MIC: 2 µg/mL (≈ 8.43 µM)
Candida parapsilosis
  MIC: 12.5 µg/mL (≈ 52.7 µM)
Aspergillus fumigatus
  MIC: 25 µg/mL (≈ 105 µM)
Sporothrix schenckii
  IC50: 2.9 µg/mL (≈ 12.2 µM)
  MIC: 12.2 µg/mL (≈ 51.4 µM)
Candida albicans
  IC50: 1.9 µg/mL (≈ 8.01 µM)
  MIC: 2.7 µg/mL (≈ 11.4 µM)
Staphylococcus aureus [4]
  IC50: 6.4 µg/mL (≈ 27 µM)
  MIC: 8.4 µg/mL (≈ 35.4 µM)

## CC(Cn1sc2ccccc2c1=O)n1sc2ccccc2c1=O (stereo unspecified)
Staphylococcus aureus [1]
  IC50: 6.1 µg/mL (≈ 17.8 µM)
  MIC: 12.4 µg/mL (≈ 36.2 µM)
Plasmodium falciparum
  IC50: > 2000 nM
Klebsiella pneumoniae
  IC50: > 50 µg/mL
  MIC: > 50 µg/mL
Staphylococcus aureus [2]
  IC50: 1.5 µg/mL (≈ 4.38 µM)
  MIC: 2.6 µg/mL (≈ 7.59 µM)
[3]
  MIC: 4.3 µg/mL (≈ 12.6 µM)
Escherichia coli
  IC50: > 50 µg/mL
  MIC: > 50 µg/mL
Pseudomonas aeruginosa
  IC50: > 50 µg/mL
  MIC: > 50 µg/mL
Cryptococcus neoformans
  IC50: 1.61 µg/mL (≈ 4.7 µM)
  MIC: 1.67 µg/mL (≈ 4.88 µM)
Candida parapsilosis
  IC50: > 50 µg/mL
  MIC: > 50 µg/mL
Aspergillus fumigatus
  MIC: 12.5 µg/mL (≈ 36.5 µM)
Sporothrix schenckii
  IC50: 3.7 µg/mL (≈ 10.8 µM)
  MIC: 6.6 µg/mL (≈ 19.3 µM)
Candida albicans
  IC50: 2.2 µg/mL (≈ 6.42 µM)
  MIC: 3.1 µg/mL (≈ 9.05 µM)
Staphylococcus aureus [4]
  IC50: 2 µg/mL (≈ 5.84 µM)
  MIC: 4.1 µg/mL (≈ 12 µM)

## Nc1ccccc1-n1sc2ccccc2c1=O
Staphylococcus aureus [1]
  IC50: > 50 µg/mL
  MIC: > 50 µg/mL
Plasmodium falciparum
  IC50: > 2000 nM
Klebsiella pneumoniae
  IC50: > 50 µg/mL
  MIC: > 50 µg/mL
Staphylococcus aureus [2]
  IC50: > 50 µg/mL
  MIC: > 50 µg/mL
[3]
  MIC: 3.3 µg/mL (≈ 13.6 µM)
Escherichia coli
  IC50: > 50 µg/mL
  MIC: > 50 µg/mL
Pseudomonas aeruginosa
  IC50: > 50 µg/mL
  MIC: > 50 µg/mL
Cryptococcus neoformans
  IC50: 1.9 µg/mL (≈ 7.84 µM)
  MIC: 2.3 µg/mL (≈ 9.49 µM)
Candida parapsilosis
  IC50: > 50 µg/mL
  MIC: > 50 µg/mL
Aspergillus fumigatus
  MIC: 12.5 µg/mL (≈ 51.6 µM)
Sporothrix schenckii
  IC50: 5.7 µg/mL (≈ 23.5 µM)
  MIC: 11.7 µg/mL (≈ 48.3 µM)
Candida albicans
  IC50: 2.6 µg/mL (≈ 10.7 µM)
  MIC: 4.3 µg/mL (≈ 17.7 µM)
Staphylococcus aureus [4]
  IC50: > 50 µg/mL
  MIC: > 50 µg/mL

## COC(=O)[C@H](c1ccccc1)n1sc2ccccc2c1=O
Staphylococcus aureus [1]
  IC50: 1.1 µg/mL (≈ 3.67 µM)
  MIC: 1.5 µg/mL (≈ 5.01 µM)
Plasmodium falciparum
  IC50: > 2000 nM
Klebsiella pneumoniae
  IC50: > 50 µg/mL
  MIC: > 50 µg/mL
Staphylococcus aureus [2]
  IC50: 2.6 µg/mL (≈ 8.69 µM)
  MIC: 4.2 µg/mL (≈ 14 µM)
[3]
  IC50: > 50 µg/mL
  MIC: > 50 µg/mL
Escherichia coli
  IC50: > 50 µg/mL
  MIC: > 50 µg/mL
Pseudomonas aeruginosa
  IC50: > 50 µg/mL
  MIC: > 50 µg/mL
Cryptococcus neoformans
  IC50: > 50 µg/mL
  MIC: > 50 µg/mL
Candida parapsilosis
  IC50: > 50 µg/mL
  MIC: > 50 µg/mL
Aspergillus fumigatus
  IC50: > 50 µg/mL
  MIC: > 50 µg/mL
Sporothrix schenckii
  IC50: > 50 µg/mL
  MIC: > 50 µg/mL
Candida albicans
  IC50: > 50 µg/mL
  MIC: > 50 µg/mL
Staphylococcus aureus [4]
  IC50: 13.5 µg/mL (≈ 45.1 µM)
  MIC: 18.7 µg/mL (≈ 62.5 µM)

## GENTAMICIN
Staphylococcus aureus [1]
  MIC: 6.25 µg/mL
Klebsiella pneumoniae
  MIC: 0.78 µg/mL
Staphylococcus aureus [2]
  MIC: > 50 µg/mL
Escherichia coli
  MIC: 6.25 µg/mL
Pseudomonas aeruginosa
  MIC: > 50 µg/mL
Staphylococcus aureus [4]
  MIC: 0.78 µg/mL

## CCn1cc(C(=O)O)c(=O)c2cc(F)c(N3CCNCC3)cc21 [NORFLOXACIN]
Staphylococcus aureus [1]
  MIC: 0.39 µg/mL (≈ 1.22 µM)
Klebsiella pneumoniae
  MIC: 0.78 µg/mL (≈ 2.44 µM)
Staphylococcus aureus [2]
  MIC: > 50 µg/mL
Escherichia coli
  MIC: 0.39 µg/mL (≈ 1.22 µM)
Pseudomonas aeruginosa
  MIC: > 50 µg/mL
Staphylococcus aureus [4]
  MIC: 0.78 µg/mL (≈ 2.44 µM)

## O=c1c2ccccc2sn1-c1ccccc1-n1sc2ccccc2c1=O
Staphylococcus aureus [1]
  IC50: 10 µg/mL (≈ 26.6 µM)
  MIC: 18 µg/mL (≈ 47.8 µM)
Plasmodium falciparum
  IC50: > 2000 nM
Klebsiella pneumoniae
  IC50: > 50 µg/mL
  MIC: > 50 µg/mL
Staphylococcus aureus [2]
  IC50: 4.7 µg/mL (≈ 12.5 µM)
  MIC: 10.2 µg/mL (≈ 27.1 µM)
[3]
  IC50: 12.5 µg/mL (≈ 33.2 µM)
  MIC: 13.6 µg/mL (≈ 36.1 µM)
Escherichia coli
  IC50: > 50 µg/mL
  MIC: > 50 µg/mL
Pseudomonas aeruginosa
  IC50: > 50 µg/mL
  MIC: > 50 µg/mL
Cryptococcus neoformans
  IC50: 13.7 µg/mL (≈ 36.4 µM)
  MIC: 14.4 µg/mL (≈ 38.3 µM)
Candida parapsilosis
  IC50: 15.2 µg/mL (≈ 40.4 µM)
  MIC: 17.1 µg/mL (≈ 45.4 µM)
Aspergillus fumigatus
  IC50: > 50 µg/mL
  MIC: > 50 µg/mL
Sporothrix schenckii
  IC50: > 50 µg/mL
  MIC: > 50 µg/mL
Candida albicans
  IC50: 14.2 µg/mL (≈ 37.7 µM)
  MIC: 25 µg/mL (≈ 66.4 µM)
Staphylococcus aureus [4]
  IC50: 6.3 µg/mL (≈ 16.7 µM)
  MIC: 6.5 µg/mL (≈ 17.3 µM)
